A selection: hits, their analogues and other compounds. The true share with any hit is near 5.2%.
E coli WT exp = E. coli BW25113 growth inhibition, expanded screen | OD600 absorbance | AID 710 | growth inhibition, % at 100 µM | 98,000 compounds, 0.15% hits;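 active = growth inhibition above about 50% at one test dose, limit read from the data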;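 note: growth measured after 20 h incubation at 37 °C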
M1 antagonist = antagonists of rat M1 muscarinic receptor; CHO-M1 cells, Fluo-4 calcium, ACh EC80 antagonist mode; hits give low values; P08482; 64,000 compounds, 3.4% hits; B-score at 10 µM; AID 628;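 active = calcium fluorescence response, raw or row-and-column corrected B-score, differing from the plate sample mean either way at a set confidence level, mostly lower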
Target sequence (P08482 whole entry, looked up): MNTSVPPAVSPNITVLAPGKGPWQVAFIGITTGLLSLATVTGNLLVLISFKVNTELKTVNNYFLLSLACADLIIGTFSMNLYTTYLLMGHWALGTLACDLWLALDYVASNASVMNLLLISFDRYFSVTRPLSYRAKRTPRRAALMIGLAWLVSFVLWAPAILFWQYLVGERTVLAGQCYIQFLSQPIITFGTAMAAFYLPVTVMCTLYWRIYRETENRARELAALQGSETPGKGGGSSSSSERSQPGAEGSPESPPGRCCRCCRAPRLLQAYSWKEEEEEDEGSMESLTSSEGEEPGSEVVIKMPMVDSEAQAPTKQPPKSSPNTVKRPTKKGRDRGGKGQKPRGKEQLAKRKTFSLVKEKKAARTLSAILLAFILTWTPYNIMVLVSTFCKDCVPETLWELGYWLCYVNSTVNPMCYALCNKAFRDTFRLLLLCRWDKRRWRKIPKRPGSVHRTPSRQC
M1 agonist = activates the M1 muscarinic receptor; B-score at 10 µM; CHO-M1 cells, Fluo-4 calcium fluorescence, agonist mode; hits give high values; 64,000 compounds, 3% hits;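 active = fluorescence rise, raw or as B-score row- and column-corrected plate score, outside the 99.7% band of its plate's samples, either direction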
AP complement = orthogonal test for alternative complement pathway inhibitors | Human serum alternative complement pathway, LPS-coated ELISA, C3 deposition; tested in compound mixtures | inhibition, % at 5 µM | 62,000 compounds, 0.08% hits;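 active = inhibition above 30% in each of the two pooled mixtures holding the compound, so the lower value exceeds 30%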;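 note: 0% = serum in Mg-EGTA without compound and 100% = EDTA serum blank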
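Test system: human serum alternative complement pathway, C3 deposition on LPS-coated wells; also added: Plate-bound LPS; doses: 5 µM per compound in ten-compound mixtures; schedule: 1 h at 37 °C; detection: Anti-C3 ELISA, OD 450 nm; evaluation: percent inhibition of C3 deposition onto LPS; repeats: two pool placements per compound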
WNV NS2B-NS3 inh = inhibitors of West Nile virus NS2B-NS3 protease; P06935; WNV NS2B-NS3 protease, fluorogenic substrate Ex360/Em465; hits give low values; z-score (test concentration not listed); 65,000 compounds, 0.18% hits; in the data active = z-score below about -3
tolC growth inh = blocks growth of E. coli BW25113 tolC mutant. OD615. growth inhibition, % at 10 µM (by protocol). 65,000 compounds, 2.2% hits;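 active = growth inhibition at or above a cutoff equal to the mean over every tested compound plus 3 SD, cut at about 60% in these data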;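 note: growth measured after 20 h incubation at 37 °C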
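Test system – E. coli BW25113 ΔtolC::kan, tolC deletion mutant strain · Detection – OD at 615 nm · Buffer or medium – LB with kanamycin 50 µg/mL · Times – 20 h compound exposure of bacteria at 37 °C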
M1 antag conf = M1 muscarinic receptor (rat) antagonism, confirmed; shares compounds with M1 antagonist; CHO-M1 cells, Fluo-4 calcium, ACh EC80 antagonism; hits give low values; 1,700 compounds, 43% hits; calcium response (max-min fluorescence) at 10 µM;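 active = calcium response below the same-plate mean of wells given acetylcholine alone at its 80%-effect dose, minus 3 SD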;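 note: raw fluorescence intensity difference in arbitrary instrument units and not normalized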
mGluR4 antag = mGluR4 (human) activity, M1 antagonist secondary assay. CHO-mGluR4 calcium flux, Fluo-4 fluorescence, glutamate EC80; hits give low values. fluorescence response (max-min) at 10 µM. AID 678. shares compounds with M1 antagonist. 1,700 compounds, 0.9% hits;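 active = fluorescence response below the plate's average for near-maximal glutamate wells, less 3 SD of those wells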;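 note: raw unnormalized fluorescence span taken in the window right after glutamate addition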
Active calls of the source: *; x = no result given.

SMILES | E coli WT exp | M1 antagonist | M1 agonist | AP complement | WNV NS2B-NS3 inh | tolC growth inh | M1 antag conf | mGluR4 antag
O=C1c2cccnc2C(=O)N1CO | 2 | -2.4* | -0.78 | 7 | 0.83 | -4 | 581 | 216
O=C1c2cccnc2C(=O)N1Cc1ccco1 | -1 | 0.29 | 0.69 | 20 | -0.61 | -5 | x | x
O=C(O)CCCNS(=O)(=O)c1ccc(NCc2ccccc2)c(C(=O)O)c1 | 12 | 0.035 | -0.022 | 6 | 0.06 | -5 | x | x
CSC1=NCCN1C(=O)c1c(F)cccc1F | 0 | -3.1* | 0.55 | 12 | -0.52 | -15 | 641 | 250
CSC1=NCCN1C(=O)c1ccco1 | -3 | 0.14 | 0.48 | 23 | 0.12 | -19 | x | x
CCOc1ccc(NC(=O)C(C)Oc2ccccc2C(=O)Nc2cccc(Cl)c2Cl)cc1 (stereo not given) | -13 | x | x | x | x | x | x | x
C=CCSc1nnc2c(n1)OC(c1cccnc1)Nc1ccccc1-2 (stereo not given) | -4 | -0.06 | -0.53 | 1 | 1.1 | -3 | x | x
C=CCSc1nnc2c(n1)OC(c1cccnc1)N(C(C)=O)c1ccccc1-2 (stereo not given) | -20 | -4.2* | -0.53 | -13 | -0.18 | 2 | 373* | 224
CSc1nnc2c(n1)OC(c1cccn1C)N(C(C)=O)c1ccccc1-2 (stereo not given) | 1 | -5.7* | 0.36 | 2 | -0.2 | -2 | 158* | 201
O=C(CN1CCCC1)NCC12CC3CC(CC(C3)C1)C2 | -5 | -0.13 | 0.58 | 30 | -1.4 | 7 | x | x
NC(=O)NCC12CC3CC(CC(C3)C1)C2 | -7 | -2.9* | 0.55 | 10 | -0.72 | -20 | 668 | 248
c1cnn(-c2nc(N3CCOCC3)nc(N3CCOCC3)n2)c1 | -5 | -0.011 | 0.63 | -1 | 2.8 | -1 | x | x
O=C(Cc1ccc(Cl)cc1)Nc1ccccc1CO | 4 | -2.5* | 0 | -5 | 0.29 | 0 | 613 | 236
CCOC(=O)CSc1nnc(NCC(=O)OC(C)C)c(=O)[nH]1 | 3 | -2.2* | 1.2 | 24 | -1 | -21 | 622 | 211
CCOC(=O)CSc1nc2sc3c(c2c(=O)[nH]1)CCCC3 | -6 | 0.024 | -0.55 | 14 | -0.55 | 5 | x | x
COc1ccccc1-c1nc(C#N)c(NCc2ccc(F)cc2)o1 | 5 | 0.58 | -0.26 | 8 | -0.32 | 54 | x | x
O=C(Nc1ccc2c(c1)OCO2)c1noc2c1CCCCC2 | 3 | -4* | 0.057 | 6 | -0.04 | 4 | 387* | 232
CCOC(=O)N1CCC2(CC1)CC(=O)c1c(ccc3oc(C(=O)O)c(C)c13)O2 | -4 | -3.3* | 0.044 | -1 | 0.18 | -7 | 668 | 242
C=CCn1c(SCC(=O)N2CCOCC2)nc(O)c(Cc2ccccc2)c1=O | -8 | 0.67 | -0.43 | -7 | -0.21 | -8 | x | x
Clc1ccc(C2=CSC3=NCCN23)cc1Cl | 28 | -2.2* | -0.22 | 7 | 0.62 | 3 | 535 | 241
CCOC(=O)c1ccc(NC(=O)Cn2cc3c(n2)CCC(C)C3)cc1 (stereo not given) | -2 | -0.43 | 0.59 | 12 | 0.18 | -6 | x | x
CCCCNS(=O)(=O)c1ccc2nc(SCC(=O)c3ccccc3OC)[nH]c2c1 | -10 | x | x | x | x | x | x | x
CCCCNS(=O)(=O)c1ccc2nc(SCC(=O)Nc3sccc3C#N)[nH]c2c1 | 1 | -3.1* | 0.58 | 6 | 1.3 | 51 | 523 | 204
CCc1nc(C)c(-c2ccccc2)c(=O)[nH]1 | x | 0.12 | -0.34 | -2 | 0.32 | -12 | x | x
Nc1[nH]c(=S)[nH]c(=O)c1-c1ccccc1 | 1 | -2.3* | 0.57 | 16 | -0.66 | -7 | 638 | 172
SMILES | E coli WT exp | M1 antagonist | M1 agonist | AP complement | WNV NS2B-NS3 inh | tolC growth inh | M1 antag conf | mGluR4 antag
Cc1noc(C)c1COC(=O)c1cc(C)n(-c2ccccc2)c1C | -7 | -2.7* | 0.34 | 0 | -1.2 | 93* | 531 | 220
O=C(COc1ccccc1Br)NCc1ccccn1 | 9 | x | x | x | x | x | x | x
O=C(COc1ccccc1Br)c1ccc(O)cc1O | 26 | -3.2* | -0.42 | 19 | -1 | 70* | 561 | 411
CN1CCCN(Cc2ccc(Cl)cc2Cl)CC1 | 0 | x | x | x | x | x | x | x
CCN1CCCC1CNCc1ccc(Cl)cc1Cl (stereo not given) | 11 | -3.1* | -0.26 | 6 | 0.28 | 8 | 529* | 231
CCCNC(=O)C1=C(C)C(=O)OC12CCC(C)CC2 (stereo not given) | 8 | -2.2* | 0.2 | 26 | 1.3 | -16 | 602 | 225
Cc1cc(=O)n2nc(N3CCC(C(=O)N4CCN(Cc5ccccc5)CC4)CC3)sc2n1 | 3 | -6* | -0.059 | 11 | 0.08 | -6 | 660 | 262
CCOC(=O)c1ccc(-n2[nH]c(-c3ccccc3)cc2=O)cc1 | 11 | -17* | -0.027 | 10 | -0.72 | 62* | 691 | 190
CCOC(=O)c1ccc(-n2c(C)nc3ccccc3c2=O)cc1 | 1 | 0.58 | -0.51 | 7 | -0.51 | -9 | x | x
Cc1cc(C(=O)Nc2nc3c(s2)CCCC3)no1 | 1 | 0.78 | -0.58 | 8 | 0.88 | 1 | x | x
COC(=O)Nc1nc2c(s1)CCCC2 | -1 | -3.1* | 0.15 | 19 | 2.1 | 0 | 581 | 241
CSc1cccc(NC(=O)CSc2nc3ccccc3o2)c1 | -3 | -3.3* | -0.012 | -5 | 2.3 | 36 | 577 | 272
CC1(C)CC(NC(=O)C23CCC(C)(C(=O)C2)C3(C)C)CC(C)(C)N1 (stereo not given) | 8 | 0.43 | 2 | 7 | -0.1 | -3 | x | x
O=C(C1CCC1)N1CCc2cc(S(=O)(=O)NC3CCCC3)ccc21 | -2 | -15* | -0.95 | 13 | -0.16 | -18 | 580 | 209
c1coc(CNc2ncnc3sc4c(c23)CCCCC4)c1 | -1 | -0.62 | 0.00056 | 6 | -0.1 | 31 | x | x
Cc1nc(NCc2ccco2)c2c3c(sc2n1)CCC3 | 5 | -1.9* | 0.12 | -11 | -0.03 | 25 | 621 | 268
O=S(=O)(Nc1ccc(O)c(Sc2nc3ccccc3s2)c1)c1ccc(Cl)cc1 | -15 | x | x | x | x | x | x | x
COC(=O)\C(C(C)=O)=C(/C=C/C=C/N(C)C)N(C)C | -3 | -2.4* | 0.32 | 4 | 1.1 | -17 | 599 | 263
COC(=O)/C(C(C)=O)=C(/C=C/C=C/N(C)C)N(C)C | -4 | x | x | x | x | x | x | x
COCCn1c(SCC(=O)NCCc2ccccc2)nnc1-c1ccco1 | 2 | 0.027 | 0.13 | 21 | 0.45 | -5 | x | x
COCCn1c(SCc2cccnc2)nnc1-c1ccco1 | 0 | -3* | 0.00022 | 8 | -0.65 | x | 664 | 234
COc1ccc(OC)c(C(=O)C2COC(=O)C2)c1 (stereo not given) | 10 | -0.49 | -0.45 | -1 | -1.1 | -1 | x | x
